Our source for the Tm and folding enthalpy values is the array DNA melting data of Ke et al. (doi:10.1101/2024.01.08.574731).

Data set [1] is described as follows: melting temperature; fluorescence melt of hairpins on a sequencing array, two-state fit, raised by 9.35 °C to match UV melts. The conditions noted are these: sodium 0.088 M. In a few lines:
(§1)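 Cy3 fluorescence of library hairpins on a sequenced MiSeq flow cell, with annealed Cy3 and quencher oligos, was imaged in 50 mM Na-HEPES pH 8.0, 25 mM NaCl in 2.5 °C steps up to 60 °C. Signals were normalised to pre-quench Cy3 and to control variants. Melting temperature and folding enthalpy came from bootstrapped two-state fits, inverse-variance combined over four replicates. Fitted temperatures were raised by 9.35 °C to match UV melts.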

Data set [2] can be described thus: folding enthalpy; higher = less favourable; fluorescence melt of hairpins on a sequencing array, two-state fit. The conditions noted are these: sodium 0.088 M. Summed up:
as §1

For GGCTGGGGAAACCCGGTC (.(.(((....))).).), the Tm in data set [1] amounted to 46.1 °C. Further, in data set [2], the folding enthalpy was -28.5 kcal/mol.
For GGCTGTCCGAAAGGAGCC (((..(((....)))))), the Tm in data set [1] turned out to be 47.4 °C. For the same sequence, in data set [2], the folding enthalpy was -25.1 kcal/mol.
For the sequence GGCTGTCGAAAGACCGCC (((.(((....))).))), in data set [1], the Tm was 56.6 °C. The folding enthalpy in data set [2] was -36.6 kcal/mol.
In the same order, the values of GGCTGTCGAAAGACTGCC (((.(((....))).))) are 63 °C and -41.2 kcal/mol.
On the same counts, the results for GGCTGTGCGAAAGCAGCC (((..(((....)))))) are 57.5 °C and -27.1 kcal/mol.
Consider GGCTGTGGAAACACGGTC (.(.(((....))).).), for which, in data set [1], the Tm was 44.4 °C. For the same sequence, the folding enthalpy in data set [2] is -28.1 kcal/mol.
Regarding GGCTTAGGAAACTAAGCC (((((((....))))))), the Tm in data set [1] worked out at 62.9 °C. In addition, the folding enthalpy in data set [2] is -48.5 kcal/mol.
On the same counts, the results for GGCTTCCGAAAGGATGCC (((.(((....))).))) are 62 °C and -48.9 kcal/mol.
On the same counts, the results for GGCTTCGAAAGAACCGCC ((((((....)))..))) are 47.4 °C and -21.1 kcal/mol.
In the same order, the values of GGCTTCGAAAGAACGGCC ((((((....)))..))) are 43 °C and -27.9 kcal/mol.
As to GGCTTCGAAAGAAGCGCC ((((((....)))..))), the Tm in data set [1] worked out at 57 °C. Moreover, the folding enthalpy in data set [2] is -9.54 kcal/mol.
In the same order, the values of GGCTTCGAAAGAAGGGCC ((((((....)))..))) are 40.4 °C and -19.6 kcal/mol.
In the same order, the values of GGCTTCGGAAACGAGGTC (.(.(((....))).).) are 39.3 °C and -26.3 kcal/mol.
On the same counts, the results for GGCTTGGAAACAAGCC ((((((....)))))) are 66.6 °C and -31.2 kcal/mol.
Regarding GGCTTGGCGAAAGCCGCC (((..(((....)))))), the Tm in data set [1] turned out to be 68.8 °C. The folding enthalpy in data set [2] was -16.6 kcal/mol.
In the same order, the values of GGCTTGGGAAACCAGGCC (((.(((....))).))) are 56.1 °C and -49 kcal/mol.
Consider GGCTTTGGAAACAAAGTC (.(((((....))))).), for which, in data set [1], the Tm turned out to be 48.9 °C. Besides, the folding enthalpy in data set [2] is -39.8 kcal/mol.
In the same order, the values of GGCTTTGGAAACAAGGCC (((.(((....))).))) are 51.6 °C and -40.5 kcal/mol.
On the same counts, the results for GGCTTTGGAAACGAAGTC (.(((.(....).))).) are 34.7 °C and -14.7 kcal/mol.
As for GGGAAACGAAAGTTCCCC (((.(((....))).))), in data set [1], the Tm worked out at 51 °C. Further, the folding enthalpy in data set [2] was -30.6 kcal/mol.
In the same order, the values of GGGAAAGGAAACTCTCCC ((((.((....)).)))) are 30.2 °C and -17.2 kcal/mol.
In the same order, the values of GGGAACCGAAAGGTCCCC (((.(((....))).))) are 58.1 °C and -25.4 kcal/mol.
On the same counts, the results for GGGAACCGAAAGGTGCCC (((.(((....))).))) are 64.3 °C and -41.4 kcal/mol.
In the case of GGGAACGAAAGTTACCCC ((((((....)))..))), in data set [1], the Tm was found to be 53.4 °C. Besides, the folding enthalpy in data set [2] was -20.2 kcal/mol.
On to GGGAACGAAAGTTTGCCC ((((((....)))..))), for which the Tm in data set [1] was found to be 31.8 °C. Besides, in data set [2], the folding enthalpy was -20.8 kcal/mol.
On to GGGAACGCGAAAGCGCCC (((..(((....)))))), for which, in data set [1], the Tm was 46.5 °C. In addition, the folding enthalpy in data set [2] is -16.4 kcal/mol.
On the same counts, the results for GGGAAGGGAAACCCTCCC ((((.((....)).)))) are 46.8 °C and -28.1 kcal/mol.
In the same order, the values of GGGAAGGGAAACCTTCTC (.(((((....))))).) are 46.6 °C and -23.8 kcal/mol.
In the case of GGGAAGGGAAACTTTCCC (((((.(....).))))), the Tm in data set [1] worked out at 45.5 °C. Also, the folding enthalpy in data set [2] is -26 kcal/mol.
In the same order, the values of GGGAAGTCGAAAGACCCC (((..(((....)))))) are 44.8 °C and -22.7 kcal/mol.
GGGAATACGAAAGTACCC (((..(((....)))))): the Tm in data set [1] was found to be 33.9 °C. In data set [2], the folding enthalpy was -23 kcal/mol.
In the same order, the values of GGGAATCCGAAAGGACCC (((..(((....)))))) are 38.1 °C and -18.1 kcal/mol.
On the same counts, the results for GGGAATGGAAACATTCCC (((((((....))))))) are 62 °C and -54.2 kcal/mol.
With GGGAATGGAAACGTTCCC (((((.(....).))))), the Tm in data set [1] is 50.6 °C. In addition, the folding enthalpy in data set [2] was -38 kcal/mol.
Regarding GGGACACCGAAAGGTCCC (((..(((....)))))), the Tm in data set [1] is 51.4 °C. The folding enthalpy in data set [2] is -27.7 kcal/mol.
On the same counts, the results for GGGACCCGAAAGGGACCC (((.(((....))).))) are 67 °C and -31.1 kcal/mol.
On the same counts, the results for GGGACCGAAAGGTACCC ((((((....))).))) are 64.1 °C and -18.9 kcal/mol.
Take GGGACCGAAAGGTGACCC ((((((....)))..))): the Tm in data set [1] is 45.6 °C. Besides, the folding enthalpy in data set [2] is -17.6 kcal/mol.
As to GGGACCGAAAGGTTTCCC ((((((....)))..))), the Tm in data set [1] is 42.5 °C. Further, the folding enthalpy in data set [2] is -18.6 kcal/mol.
In the same order, the values of GGGACCGGAAACGATCCC ((((.((....)).)))) are 50.8 °C and -45.8 kcal/mol.
Turning to GGGACGGCGAAAGCCCCC (((..(((....)))))), in data set [1], the Tm was 42.3 °C. In data set [2], the folding enthalpy is -14.8 kcal/mol.
On the same counts, the results for GGGACGGGAAACCACCCC (((..((....))..))) are 32.1 °C and -18.4 kcal/mol.
Consider GGGACTCGAAAGAGCCCC (((.(((....))).))), for which, in data set [1], the Tm is 57.1 °C. In addition, the folding enthalpy in data set [2] is -34.6 kcal/mol.
Take GGGACTGGAAACAGCCCC (((.(((....))).))): the Tm in data set [1] worked out at 51.9 °C. In data set [2], the folding enthalpy is -35.3 kcal/mol.
In the same order, the values of GGGACTTCGAAAGAACCC (((..(((....)))))) are 29.8 °C and -5.69 kcal/mol.
On the same counts, the results for GGGAGACGAAAGTCACCC (((.(((....))).))) are 58.2 °C and -31.5 kcal/mol.
On the same counts, the results for GGGAGACGAAAGTCCCC (((.(((....)))))) are 56.4 °C and -35.5 kcal/mol.
Regarding GGGAGCCGAAAGGCCCC (((.(((....)))))), the Tm in data set [1] amounted to 69 °C. Besides, in data set [2], the folding enthalpy was -20.1 kcal/mol.
On to GGGAGCCGAAAGGCCCCC (((.(((....))).))), for which, in data set [1], the Tm worked out at 65.9 °C. Further, in data set [2], the folding enthalpy was -21.3 kcal/mol.
In the same order, the values of GGGAGCGAAAGCTATCCC ((((((....)))..))) are 48 °C and -16.6 kcal/mol.
On the same counts, the results for GGGAGCGAAAGCTTACCC ((((((....)))..))) are 42.5 °C and -16.9 kcal/mol.
As for GGGAGCGAAAGCTTCCC ((((((....))).))), the Tm in data set [1] was 61.7 °C. The folding enthalpy in data set [2] is -20.5 kcal/mol.
With GGGAGCGAAAGCTTTCCC ((((((....)))..))), in data set [1], the Tm amounted to 40.4 °C. For the same sequence, in data set [2], the folding enthalpy is -16.3 kcal/mol.
In the same order, the values of GGGAGCGCGAAAGCGCCC (((..(((....)))))) are 58.6 °C and -10.1 kcal/mol.
As to GGGAGCGGAAACACTCCC (((((.(....).))))), the Tm in data set [1] was found to be 50.8 °C. In addition, in data set [2], the folding enthalpy is -37.7 kcal/mol.
In the same order, the values of GGGAGCGGAAACGCTTCC ((.((((....)))).)) are 61.4 °C and -33.7 kcal/mol.
In the same order, the values of GGGAGGCGAAAGCCCCCC (((.(((....))).))) are 64.8 °C and -17.2 kcal/mol.
For GGGAGTGGAAACACTTCC ((.((((....)))).)), the Tm in data set [1] came to 50.5 °C. Also, the folding enthalpy in data set [2] is -36.2 kcal/mol.
In the same order, the values of GGGATACCGAAAGGTCCC (((..(((....)))))) are 45.2 °C and -17.4 kcal/mol.
On the same counts, the results for GGGATATCGAAAGATCCC (((..(((....)))))) are 43.4 °C and -27.9 kcal/mol.
In the same order, the values of GGGATCCGAAAGGACCCC (((.(((....))).))) are 59.1 °C and -35.2 kcal/mol.
In the case of GGGATCGAAAGATAGCCC ((((((....)))..))), the Tm in data set [1] came to 32.4 °C. In data set [2], the folding enthalpy is -17.3 kcal/mol.
Regarding GGGATCGAAAGATTCCC ((((((....))).))), in data set [1], the Tm was 51 °C. Further, the folding enthalpy in data set [2] is -25 kcal/mol.
On to GGGATCGGAAACGATTCC ((.((((....)))).)), for which the Tm in data set [1] amounted to 53.5 °C. The folding enthalpy in data set [2] was -40.7 kcal/mol.
For GGGATCGGAAACGGTTCC ((.(.((....)).).)), the Tm in data set [1] turned out to be 40.9 °C. Also, the folding enthalpy in data set [2] is -35.7 kcal/mol.
Consider GGGATGCCGAAAGGCCCC (((..(((....)))))), for which, in data set [1], the Tm was 46.6 °C. Also, the folding enthalpy in data set [2] is -15.6 kcal/mol.
As for GGGATGCGAAAGCACCCC (((.(((....))).))), the Tm in data set [1] was found to be 61.4 °C. For the same sequence, the folding enthalpy in data set [2] is -27.7 kcal/mol.
For the sequence GGGATTCGAAAGAAACCC (((.(((....))).))), the Tm in data set [1] is 50.6 °C. For the same sequence, the folding enthalpy in data set [2] is -48.4 kcal/mol.
As for GGGATTGGAAACAATCTC (.(((((....))))).), the Tm in data set [1] was found to be 45.3 °C. The folding enthalpy in data set [2] is -28.3 kcal/mol.
Regarding GGGATTGGAAACAGTTCC ((.(.((....)).).)), the Tm in data set [1] is 34.3 °C. In addition, the folding enthalpy in data set [2] is -16.6 kcal/mol.
On the same counts, the results for GGGATTGGAAACGATCTC (.(((.(....).))).) are 31.4 °C and -15.3 kcal/mol.
On the same counts, the results for GGGCAAACGAAAGTTCCC (((..(((....)))))) are 35.6 °C and -19.5 kcal/mol.
GGGCAACGAAAGTTTCCC (((.(((....))).))): the Tm in data set [1] came out at 47.4 °C. The folding enthalpy in data set [2] was -32.1 kcal/mol.
